{"data": "Results collected from several papers", "BCL2": "Apoptosis regulator Bcl-2 (BCL2, Homo sapiens, UniProt P10415)", "CYP1A1": "Cytochrome P450 1A1 (CYP1A1, Homo sapiens, UniProt P04798)", "Enoyl-[acyl-carrier-protein] reductase [NADPH] FabI": "Enoyl-[acyl-carrier-protein] reductase [NADPH] FabI (Staphylococcus aureus, UniProt Q6GI75)", "note": "Each line is one published result; the experiments were not run side by side."}
{"SMILES": "CC[C@H](C)[C@H](NC(=O)[C@H](CCC(=O)O)NC(=O)[C@H](CC(=O)O)NC(=O)CNC(=O)[C@H](CC(C)C)NC(=O)[C@H](CCCNC(=N)N)NC(=O)[C@H](CCC(N)=O)NC(=O)[C@H](CC(C)C)NC(=O)[C@H](CO)NC(=O)[C@H](CCC(N)=O)NC(=O)[C@@H](NC(=O)[C@H](CC(C)C)NC(=O)[C@H](Cc1c[nH]c2ccccc12)NC(=O)[C@@H](NC(=O)[C@H](CCC(=O)O)NC(=O)[C@@H]1CCCN1C(=O)[C@H](CCCNC(=N)N)NC(C)=O)[C@@H](C)CC)[C@@H](C)O)C(=O)N[C@@H](CC(N)=O)C(=O)N[C@@H](C)C(=O)N[C@@H](Cc1ccc(O)cc1)C(=O)N[C@@H](Cc1ccc(O)cc1)C(=O)N[C@@H](C)C(=O)N[C@@H](CCCNC(=N)N)C(N)=O", "target": "BCL2", "test": "ligand displacement, FP", "Ki [nM]": "~2700"}
{"SMILES": "C[C@H]1Oc2cc(cnc2N)-c2c(nn(C)c2C#N)CN(C)C(=O)c2ccc(F)cc21", "target": "Dual specificity mitogen-activated protein kinase kinase 1 (MAP2K1, Homo sapiens, UniProt Q02750)", "test": "cell-free assay", "setting": "lysate", "Ki [nM]": 128}
{"SMILES": "CC[C@H](NC(=O)[C@H](CS(=O)(=O)CC1CC1)N[C@@H](c1ccc(F)cc1)C(F)(F)F)C(=O)C(=O)NC1CC1", "target": "Cathepsin S (Ctss, Mus musculus, UniProt O70370)", "test": "enzyme activity, inhibitor", "Ki [nM]": 0.04}
{"SMILES": "C#Cc1cccc(-c2cc(=O)c3ccccc3o2)c1", "target": "CYP1A1", "test": "enzyme activity, inhibitor, fluorescence", "setting": "6 min, pH 7.6", "Ki [nM]": 41}
{"SMILES": "CCc1cc(O)c(Oc2ccc(C(N)=O)cc2F)cc1F", "target": "Enoyl-[acyl-carrier-protein] reductase [NADPH] FabI", "test": "enzyme activity, inhibitor", "Ki [nM]": 0.08}
{"SMILES": "CC[C@H](C)[C@H](NC(=O)[C@H](CCC(=O)O)NC(=O)[C@H](CC(=O)O)NC(=O)CNC(=O)[C@H](CC(C)C)NC(=O)[C@H](CCCNC(=N)N)NC(=O)[C@H](CCCNC(=N)N)NC(=O)[C@H](CC(C)C)NC(=O)CNC(=O)[C@H](CCC(N)=O)NC(=O)[C@@H](NC(=O)[C@H](CCSC)NC(=O)[C@H](Cc1c[nH]c2ccccc12)NC(=O)[C@@H](NC(=O)[C@H](CCC(=O)O)NC(=O)[C@@H]1CCCN1C(=O)[C@H](CCCNC(=N)N)NC(C)=O)[C@@H](C)CC)[C@@H](C)O)C(=O)N[C@@H](CC(N)=O)C(=O)N[C@@H](C)C(=O)N[C@@H](Cc1ccc(O)cc1)C(=O)N[C@@H](Cc1ccc(O)cc1)C(=O)N[C@@H](C)C(=O)N[C@@H](CCCNC(=N)N)C(N)=O", "target": "BCL2", "test": "ligand displacement, FP", "Ki [nM]": "~2900"}
{"SMILES": "CCn1c(-c2nc3cc(C(=O)N4CCC[C@@H](N)C4)cc(OC)c3n2C)cc2cccnc21", "target": "Protein-arginine deiminase type-1 (PADI1, Homo sapiens, UniProt Q9ULC6)", "test": "enzyme activity, inhibitor", "Ki [nM]": 570000}
{"SMILES": "O=C(O)CCC(NC(=O)NC(CCCCNC(=O)CCCCCCC(=O)NC(CCCCNC(=O)CN1CCN(CC(=O)O)CCN(CC(=O)O)CCN(CC(=O)O)CC1)C(=O)OCc1ccccc1)C(=O)O)C(=O)O.[Ga+3] (stereo not drawn)", "target": "Glutamate carboxypeptidase 2 (FOLH1, Homo sapiens, UniProt Q04609)", "test": "enzyme activity, inhibitor, fluorescence", "Ki [nM]": 29}
{"SMILES": "C#Cc1ccc(-c2cc(=O)c3ccccc3o2)cc1", "target": "CYP1A1", "test": "enzyme activity, inhibitor, fluorescence", "setting": "6 min, pH 7.6", "Ki [nM]": 39}
{"SMILES": "NCCCC[C@H](NC(=O)[C@@H]1CCCN1C(=O)[C@@H]1CSSC[C@H](NC(=O)CNC(=O)CNC(=O)CN)C(=O)N[C@@H](Cc2ccc(O)cc2)C(=O)N[C@@H](Cc2ccccc2)C(=O)N[C@@H](CCC(N)=O)C(=O)N[C@@H](CC(N)=O)C(=O)N1)C(=O)NCC(N)=O", "target": "Vasopressin V1a receptor (AVPR1A, Homo sapiens, UniProt P37288)", "test": "ligand displacement, radioligand", "setting": "cell membranes", "Ki [nM]": 1100}
{"SMILES": "COc1cc(O)c(CC=C(C)C)c(O)c1C(=O)/C=C/c1ccc(O)cc1", "target": "CYP1A1", "test": "enzyme activity, inhibitor, fluorescence", "setting": "15 min, pH 7.4", "Ki [nM]": 110}
{"SMILES": "N#Cc1cc(Br)ccc1Oc1ccc(Cl)cc1O", "target": "Enoyl-[acyl-carrier-protein] reductase [NADPH] FabI", "test": "enzyme activity, inhibitor", "Ki [nM]": 0.17}
